ChEMBL document CHEMBL1142328, “Imidazolidines as new anti-Trypanosoma cruzi agents: biological evaluation and structure-activity relationships” (Bioorg Med Chem, 2008)
Calls of active or inactive are those of the source. The calls are words filed in the database; no cut-off is given here.

Legend:
[1] = test system: Trypanosoma cruzi; test: Growth inhibition of Trypanosoma cruzi epimastigotes Tulahuen 2 at 25 uM; assay type: functional; conditions: for inhibition of growth at 25 µM: read-out: GI
In short: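 Epimastigotes in BHI-Tryptose + 5% FBS at 28 °C, inoculated at 1×10^6 cells/mL from 10-day stationary culture. Drug tested at 25 μM from DMSO stock (final DMSO ≤0.4%; 0.4% DMSO control). Inhibition % = {1 − [(Ap − A0p)/(Ac − A0c)]}×100 using A600 at day 0 and day 5. Means of three experiments.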

[2] = test system: Trypanosoma cruzi; test: Growth inhibition of Trypanosoma cruzi epimastigotes Tulahuen 2; assay type: functional, organism-based
In short: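 Epimastigotes grown axenically at 28 °C in BHI-Tryptose with 5% FBS. Stationary-phase (10-day) cells inoculated at 1×10^6 cells/mL into medium with drug (DMSO stock, final DMSO ≤0.4%; 0.4% DMSO control). Growth followed by A600 daily. IC50 = concentration reducing the day-5 absorbance ratio vs control to 50%, over increasing concentrations. Means of three experiments.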

[3] = test system: Trypanosoma cruzi; test: Increase in lactose metabolite excretion in cell free medium of Trypanosoma cruzi Y relative to control; assay type: functional, organism-based; conditions: in the assay text read “lactate” for “lactose”
In short: (§1)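 Parasites treated with compound for 2 days. 5 mL of culture centrifuged at 1500g, 10 min, 4 °C. Parasite-free supernatant stored at −20 °C, then analysed by 1H NMR. Metabolite signals confirmed by spiking and by a 4 µg/mL standard in phosphate buffer pH 7.4. Increase expressed as % relative to untreated cells.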

[4] = test system: Trypanosoma cruzi; test: Increase in alanine metabolite excretion in cell free medium of Trypanosoma cruzi Y relative to control; assay type: functional, organism-based; in short: as §1
[5] = test system: Trypanosoma cruzi; test: Increase in acetate metabolite excretion in cell free medium of Trypanosoma cruzi Y relative to control; assay type: functional, organism-based; in short: as §1
[6] = test system: Trypanosoma cruzi; test: Increase in glycine metabolite excretion in cell free medium of Trypanosoma cruzi Y relative to control; assay type: functional, organism-based; in short: as §1

Compound	inhibition of growth at 25 µM [1] [%]	IC50 [2] [µM]	further results
COc1ccc(CN2CCN(Cc3ccc(OC)cc3)C2c2ccccc2Cl)cc1	49	25.3	–
CN1CCN(c2ccccc2)C1c1ccccc1 (stereo unspecified)	0	–	–
Brc1ccc(N2CCN(CN3CCN(c4ccc(Br)cc4)C3)C2)cc1	0	–	–
Clc1ccc(CN2CCN(Cc3ccc(Cl)cc3)C2c2ccc(Cl)c(Cl)c2)cc1	92	9	–
COc1ccc(CN2CCN(Cc3ccc(OC)cc3)C2c2cccc(Cl)c2)cc1	95	14	–
CC1CS(=O)(=O)CCN1/N=C/c1ccc([N+](=O)[O-])o1 (stereo unspecified) [NIFURTIMOX]	100	–	–
Oc1ccccc1C1N(Cc2ccc(Cl)cc2)CCN1Cc1ccc(Cl)cc1	86.8	4.3	–
O=[N+]([O-])c1ccc(C2N(Cc3ccc(Cl)cc3)CCN2Cc2ccc(Cl)cc2)cc1	100	14.5	–
Clc1ccc(CN2CCN(Cc3ccc(Cl)cc3)C2c2ccccc2Cl)cc1	100	11	–
Oc1ccccc1CNCCNCc1ccccc1O	–	–	Activity [1]: inactive
Oc1ccccc1CN1CCN(Cc2ccccc2O)C1c1ccccc1	4.8	–	–
Clc1ccc(N2CCN(Cc3ccccc3)C2)cc1	64.7	–	–
Clc1ccc(C2N(Cc3ccccc3)CCN2Cc2ccccc2)cc1	60	23.5	–
Clc1ccc(CN2CCN(Cc3ccc(Cl)c(Cl)c3)C2c2ccco2)cc1Cl	93.9	4.1	Activity [3]: 10%; Activity [4]: 30%; Activity [5]: 10%; Activity [6]: 15%
c1ccc(CN2CCN(c3ccccc3)C2c2ccccc2)cc1 (stereo unspecified)	45.1	–	–
O=[N+]([O-])c1ccc(N2CCN(CN3CCN(c4ccc([N+](=O)[O-])cc4)C3)C2)cc1	0	–	–
COc1ccc(CN2CCN(Cc3ccc(OC)cc3)C2/C=C/c2ccccc2)cc1	98.6	10	–
Cc1ccc(N2CCN(CN3CCN(c4ccc(C)cc4)C3)C2)cc1	0	–	–
Clc1ccc(CNCCNCc2ccc(Cl)cc2)cc1	–	2	–

Compound	inhibition of growth at 25 µM [1] [%]	IC50 [2] [µM]	further results
Clc1ccc(CN2CCN(Cc3ccc(Cl)cc3)C2c2ccccc2)cc1	94.5	5	–
Cc1ccc(CN2CCN(Cc3ccc(C)cc3)C2c2ccccc2)cc1	100	12.5	–
COc1ccc(CN2CCN(Cc3ccc(OC)cc3)C2C)cc1	40	37	–
COc1ccc(N2CCN(CN3CCN(c4ccc(OC)cc4)C3)C2)cc1	0	–	–
COc1ccc(CN2CCN(Cc3ccc(OC)cc3)C2c2ccc(Cl)c(Cl)c2)cc1	91	16	–
Cc1ccc(N2CCN(Cc3ccccc3)C2)cc1	44.2	–	–
c1ccc(CN2CCN(c3ccccc3)C2)cc1	17.2	–	–
Clc1ccc(CN2CCN(Cc3ccc(Cl)c(Cl)c3)C2)cc1Cl	100	15.1	–
Cc1ccc(CN2CCN(Cc3ccc(C)cc3)C2c2ccc(Cl)cc2)cc1	100	9	–
Cc1ccc(CN2CCN(Cc3ccc(C)cc3)C2c2cccc(Cl)c2)cc1	99	13.4	–
Brc1cccc(N2CCN(CN3CCN(c4cccc(Br)c4)C3)C2)c1	10.8	–	–
Clc1ccc(C2N(Cc3ccc(Cl)c(Cl)c3)CCN2Cc2ccc(Cl)c(Cl)c2)cc1	50	25	–
COc1ccc(CN2CCN(Cc3ccc(OC)cc3)C2c2ccccc2)cc1	75.3	1.1	–
COc1ccc(CN2CCN(Cc3ccc(OC)cc3)C2c2ccc([N+](=O)[O-])cc2)cc1	83	16.5	–
CC1N(c2ccccc2)CCN1c1ccccc1	12.4	–	–
Clc1cccc(CN2CCN(Cc3cccc(Cl)c3)C2c2ccccc2)c1	100	14.7	–
Cc1ccc(N2CCN(Cc3ccccc3)C2c2ccccc2)cc1 (stereo unspecified)	46	–	–
COc1ccc(CN2CCN(Cc3ccc(OC)cc3)C2c2cccc([N+](=O)[O-])c2)cc1	93	23	–
c1ccc(CN2CCN(Cc3ccccc3)C2c2ccccc2)cc1	63	–	–

Compound	inhibition of growth at 25 µM [1] [%]	IC50 [2] [µM]	further results
Clc1ccc(CN2CCN(Cc3ccc(Cl)c(Cl)c3)C2c2ccccc2)cc1Cl	100	6.4	–
Clc1cccc(N2CCN(CN3CCN(c4cccc(Cl)c4)C3)C2)c1	8	–	–
Clc1ccc(CN2CCN(Cc3ccc(Cl)cc3)C2c2ccc(Cl)cc2)cc1	100	8.9	–
c1ccc(N2CCN(c3ccccc3)C2)cc1	12.3	–	–
COc1ccc(C2N(Cc3ccc(Cl)cc3)CCN2Cc2ccc(Cl)cc2)cc1	100	5	–
Cc1ccc(N2CCN(C)C2c2ccccc2)cc1 (stereo unspecified)	8.9	–	–
c1ccc(C2N(c3ccccc3)CCN2c2ccccc2)cc1	39.6	–	–
Clc1ccc(CN2CCN(Cc3ccc(Cl)cc3)C2c2ccco2)cc1	89.4	4.3	–
c1ccc(N2CCN(CN3CCN(c4ccccc4)C3)C2)cc1	0	–	–
Clc1ccc(CN2CCN(Cc3ccc(Cl)cc3)C2/C=C/c2ccccc2)cc1	100	10.2	–
COc1ccc(CNCCNCc2ccc(OC)cc2)cc1	–	16.2	–
Clc1cccc(CN2CCN(Cc3cccc(Cl)c3)C2)c1	100	9.7	–
Clc1ccc(CN2CCN(Cc3ccc(Cl)cc3)C2c2cccc(Cl)c2)cc1	100	4.7	–
Clc1ccc(CN2CCN(Cc3ccc(Cl)c(Cl)c3)C2c2ccc(Cl)c(Cl)c2)cc1Cl	30	–	–
COc1ccc(CN2CCN(Cc3ccc(OC)cc3)C2c2ccc(Cl)cc2)cc1	100	14.9	–
Clc1ccc(N2CCN(Cc3ccccc3)C2c2ccccc2)cc1 (stereo unspecified)	70.4	–	–
Clc1ccc(N2CCN(CN3CCN(c4ccc(Cl)cc4)C3)C2)cc1	0	–	–
Clc1ccc(CN2CCN(Cc3ccc(Cl)cc3)C2)cc1	100	10.3	–
Oc1cccc(C2N(Cc3ccc(Cl)cc3)CCN2Cc2ccc(Cl)cc2)c1	97.4	4.6	Activity [3]: 30%; Activity [4]: 40%; Activity [5]: 60%; Activity [6]: 60%
